According to ChEMBL document CHEMBL4689842, “EUbOPEN Chemogenomics Library wave 1” (2021):

System: HEK-293T
Experiment: Multiplex assay against HEK293T;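 as to Population Tubulin-Different-Phenotype (%): share of the cells with healthy nuclei that show this phenotype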
Format: toxicity, cell-based
Settings: human
Outline: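 Live cells were stained at seeding with Hoechst33342, BioTracker Green Microtubule Cytoskeleton Dye, MitoTracker Red and Annexin V Alexa Fluor 680. Following compound addition, they were imaged on a CQ1 microscope at 37°C and 5% CO2 and gated by CellPathfinder machine learning into Hoechst high-intensity objects or normal cells, with normal cells split into healthy, pyknosed or fragmented nuclei and pyknosed cells into mitotic or apoptotic. Tubulin, mitochondrial-mass and membrane-permeability phenotypes are per cents of healthy-nucleus cells.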

[1] = 12 h, 1 µM, compound concentration 1 uM, replicate 1
[2] = 12 h, 1 µM, compound concentration 1 uM, replicate 2
[3] = 12 h, 10 µM, compound concentration 10 uM, replicate 1
[4] = 12 h, 10 µM, compound concentration 10 uM, replicate 2
[5] = 24 h, 1 µM, compound concentration 1 uM, replicate 1
[6] = 24 h, 1 µM, compound concentration 1 uM, replicate 2
[7] = 24 h, 10 µM, compound concentration 10 uM, replicate 1
[8] = 24 h, 10 µM, compound concentration 10 uM, replicate 2
[9] = 48 h, 1 µM, compound concentration 1 uM, replicate 1
[10] = 48 h, 1 µM, compound concentration 1 uM, replicate 2
[11] = 48 h, 10 µM, compound concentration 10 uM, replicate 1
[12] = 48 h, 10 µM, compound concentration 10 uM, replicate 2

Cc1csc2c(N[C@@H](C)CN3CCN(S(=O)(=O)c4ccc(Cl)c(Cl)c4)CC3)ncnc12
Population Apoptotic (%) [1]: 58%
Population Fragmented Nuclei (%) [1]: 12%
Population Healthy Nuclei (%) [1]: 16%
Population Hoechst High Intensity Objects (%) [1]: 19%
Population Membrane Permeable-Phenotype (%) [1]: 6%
Population Mitochondria Different-Phenotype (%) [1]: 96%
Population Mitotic Cells (%) [1]: 41%
Population Normal (%) [1]: 80%
Population Pyknosed Nuclei (%) [1]: 71%
Population Tubulin-Different-Phenotype (%) [1]: 93%
Total Cell Count [1]: 223
Population Apoptotic (%) [2]: 27%
Population Fragmented Nuclei (%) [2]: 5%
Population Healthy Nuclei (%) [2]: 29%
Population Hoechst High Intensity Objects (%) [2]: 13%
Population Membrane Permeable-Phenotype (%) [2]: 14%
Population Mitochondria Different-Phenotype (%) [2]: 47%
Population Mitotic Cells (%) [2]: 72%
Population Normal (%) [2]: 86%
Population Pyknosed Nuclei (%) [2]: 64%
Population Tubulin-Different-Phenotype (%) [2]: 64%
Total Cell Count [2]: 135
Population Apoptotic (%) [3]: 79%
Population Fragmented Nuclei (%) [3]: 9%
Population Healthy Nuclei (%) [3]: 5%
Population Hoechst High Intensity Objects (%) [3]: 11%
Population Membrane Permeable-Phenotype (%) [3]: 20%
Population Mitochondria Different-Phenotype (%) [3]: 90%
Population Mitotic Cells (%) [3]: 20%
Population Normal (%) [3]: 88%
Population Pyknosed Nuclei (%) [3]: 84%
Population Tubulin-Different-Phenotype (%) [3]: 80%
Total Cell Count [3]: 197
Population Apoptotic (%) [4]: 80%
Population Fragmented Nuclei (%) [4]: 5%
Population Healthy Nuclei (%) [4]: 11%
Population Hoechst High Intensity Objects (%) [4]: 8%
Population Membrane Permeable-Phenotype (%) [4]: 9%
Population Mitotic Cells (%) [4]: 19%
Population Normal (%) [4]: 91%
Population Pyknosed Nuclei (%) [4]: 83%
Population Tubulin-Different-Phenotype (%) [4]: 68%
Total Cell Count [4]: 206
Population Apoptotic (%) [5]: 57%
Population Fragmented Nuclei (%) [5]: 16%
Population Healthy Nuclei (%) [5]: 21%
Population Hoechst High Intensity Objects (%) [5]: 18%
Population Membrane Permeable-Phenotype (%) [5]: 4%
Population Mitochondria Different-Phenotype (%) [5]: 93%
Population Mitotic Cells (%) [5]: 42%
Population Normal (%) [5]: 81%
Population Pyknosed Nuclei (%) [5]: 62%
Population Tubulin-Different-Phenotype (%) [5]: 90%
Total Cell Count [5]: 244
Population Apoptotic (%) [6]: 35%
Population Fragmented Nuclei (%) [6]: 10%
Population Healthy Nuclei (%) [6]: 28%
Population Hoechst High Intensity Objects (%) [6]: 7%
Population Membrane Permeable-Phenotype (%) [6]: 8%
Population Mitochondria Different-Phenotype (%) [6]: 44%
Population Mitotic Cells (%) [6]: 64%
Population Normal (%) [6]: 92%
Population Pyknosed Nuclei (%) [6]: 61%
Population Tubulin-Different-Phenotype (%) [6]: 88%
Total Cell Count [6]: 131
Population Apoptotic (%) [7]: 85%
Population Fragmented Nuclei (%) [7]: 12%
Population Healthy Nuclei (%) [7]: 6%
Population Hoechst High Intensity Objects (%) [7]: 16%
Population Membrane Permeable-Phenotype (%) [7]: 27%
Population Mitochondria Different-Phenotype (%) [7]: 90%
Population Mitotic Cells (%) [7]: 14%
Population Normal (%) [7]: 83%
Population Pyknosed Nuclei (%) [7]: 80%
Population Tubulin-Different-Phenotype (%) [7]: 63%
Total Cell Count [7]: 208
Population Apoptotic (%) [8]: 88%
Population Fragmented Nuclei (%) [8]: 5%
Population Healthy Nuclei (%) [8]: 7%
Population Hoechst High Intensity Objects (%) [8]: 9%
Population Membrane Permeable-Phenotype (%) [8]: 0%
Population Mitochondria Different-Phenotype (%) [8]: 85%
Population Mitotic Cells (%) [8]: 11%
Population Normal (%) [8]: 91%
Population Pyknosed Nuclei (%) [8]: 86%
Population Tubulin-Different-Phenotype (%) [8]: 71%
Total Cell Count [8]: 200
Population Apoptotic (%) [9]: 59%
Population Fragmented Nuclei (%) [9]: 16%
Population Healthy Nuclei (%) [9]: 38%
Population Hoechst High Intensity Objects (%) [9]: 17%
Population Membrane Permeable-Phenotype (%) [9]: 5%
Population Mitochondria Different-Phenotype (%) [9]: 80%
Population Mitotic Cells (%) [9]: 40%
Population Normal (%) [9]: 82%
Population Pyknosed Nuclei (%) [9]: 45%
Population Tubulin-Different-Phenotype (%) [9]: 85%
Total Cell Count [9]: 240
Population Apoptotic (%) [10]: 29%
Population Fragmented Nuclei (%) [10]: 10%
Population Healthy Nuclei (%) [10]: 47%
Population Hoechst High Intensity Objects (%) [10]: 8%
Population Membrane Permeable-Phenotype (%) [10]: 17%
Population Mitochondria Different-Phenotype (%) [10]: 44%
Population Mitotic Cells (%) [10]: 70%
Population Normal (%) [10]: 91%
Population Pyknosed Nuclei (%) [10]: 42%
Population Tubulin-Different-Phenotype (%) [10]: 89%
Total Cell Count [10]: 159
Population Apoptotic (%) [11]: 47%
Population Fragmented Nuclei (%) [11]: 23%
Population Healthy Nuclei (%) [11]: 4%
Population Hoechst High Intensity Objects (%) [11]: 17%
Population Membrane Permeable-Phenotype (%) [11]: 25%
Population Mitochondria Different-Phenotype (%) [11]: 62%
Population Mitotic Cells (%) [11]: 52%
Population Normal (%) [11]: 82%
Population Pyknosed Nuclei (%) [11]: 72%
Population Tubulin-Different-Phenotype (%) [11]: 87%
Total Cell Count [11]: 229
Population Apoptotic (%) [12]: 74%
Population Fragmented Nuclei (%) [12]: 4%
Population Healthy Nuclei (%) [12]: 21%
Population Hoechst High Intensity Objects (%) [12]: 13%
Population Membrane Permeable-Phenotype (%) [12]: 8%
Population Mitochondria Different-Phenotype (%) [12]: 78%
Population Mitotic Cells (%) [12]: 25%
Population Normal (%) [12]: 86%
Population Pyknosed Nuclei (%) [12]: 73%
Population Tubulin-Different-Phenotype (%) [12]: 67%
Total Cell Count [12]: 199
